Experimental findings from ChEMBL document CHEMBL4316637, “Highly Modified Lanostane Triterpenes from Fruiting Bodies of the Basidiomycete Tomophagus sp” (J Nat Prod, 2019) are described below.

Values after ≈ are worked out from the molar mass of the structure shown.

One test deals with Plasmodium falciparum. The experiment in a line: Antimalarial activity against Plasmodium falciparum K1 infected in human type A+ erythrocytes incubated for 24 hrs followed by [G-3H]-hypoxanthine incorporation and measured after 18 hrs by liquid scintillation counting method. Type of test: functional, organism-based. The essentials:
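P. falciparum K1 (multidrug-resistant strain), tested in duplicate with the microculture radioisotope technique; IC50 derived.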

The next test has as its system Vero. The experiment in a line: Cytotoxicity against African green monkey Vero cells by GFP based microplate assay. It counts as cell-based. The following applies: Chlorocebus sabaeus. The essentials: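 Vero cells (nonmalignant African green monkey kidney […]) tested with a green fluorescent protein microplate assay.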
Test [1] deals with Mycobacterium tuberculosis. The experiment in a line: Antitubercular activity against Mycobacterium tuberculosis H37Ra by GFP based microplate assay. Type of test: functional. In a few lines: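 Whole-cell assay on M. tuberculosis H37Ra growth, read by green fluorescent protein signal in microplates; activity given as MIC in μg/mL.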

In the case of `CC(=O)OC(C)(C)[C@@H]1CC=C2C(=CC[C@]3(C)[C@@H]([C@H](C)[C@@H]4CC=C(C)C(=O)O4)CC[C@@]23C)[C@@]12CCC(=O)OC2`, the IC50 with Plasmodium falciparum was determined as 7.7 µM; with Vero it was 38 µM. Besides, in test [1], it took 50 mg/L (≈ 95.3 µM) to inhibit growth (MIC).

Consider `CC(=O)[C@H]1C[C@@H](O)[C@@]2(C)C3=C(C=C4C=CC(=O)OC(C)(C)[C@@H]4CC3)CC[C@]12C`, for which the IC50 was above 26 µM in the test with Plasmodium falciparum and above 130 µM in the test on Vero. For the same compound, the MIC in test [1] was above 50 mg/L.

Consider `CC(=O)OC[C@]12CC[C@H](O)C(C)(C)[C@@H]1CCC1=C2CC[C@]2(C)[C@@H]([C@H](C)[C@@H]3CC=C(C)C(=O)O3)CC[C@@]12C`, for which the values for the IC50 in the test with Plasmodium falciparum and in the test with Vero were above 20 µM and above 98 µM, respectively. In addition, in test [1], the MIC is above 50 mg/L.

Turning to `CC1=CC[C@@H]([C@@H](C)[C@H]2CC[C@@]3(C)C4=CC[C@H]5C(C)(C)OC[C@@]5(CCC(=O)O)C4=CC[C@]23C)OC1=O`, the IC50 in the test on Plasmodium falciparum was 5.1 µM; in the test on Vero it was above 104 µM. In test [1], this compound yielded an MIC above 50 mg/L.

As a reminder, the IC50 is the concentration at which inhibition is half-maximal. As a reminder, the MIC is the lowest concentration found to suppress growth.
